ASAP1 GAP inh – inhibitors of human ASAP1 ArfGAP activity | Q9ULH1 | ASAP1-stimulated ARF1 GTP hydrolysis, GDP FP detection | inhibition, % at 16.5 µM | actives 0.19% (n = 360,000) | AID 624377; in the data active = inhibition above about 25%
Target sequence (Q9ULH1 325-724 limits assumed): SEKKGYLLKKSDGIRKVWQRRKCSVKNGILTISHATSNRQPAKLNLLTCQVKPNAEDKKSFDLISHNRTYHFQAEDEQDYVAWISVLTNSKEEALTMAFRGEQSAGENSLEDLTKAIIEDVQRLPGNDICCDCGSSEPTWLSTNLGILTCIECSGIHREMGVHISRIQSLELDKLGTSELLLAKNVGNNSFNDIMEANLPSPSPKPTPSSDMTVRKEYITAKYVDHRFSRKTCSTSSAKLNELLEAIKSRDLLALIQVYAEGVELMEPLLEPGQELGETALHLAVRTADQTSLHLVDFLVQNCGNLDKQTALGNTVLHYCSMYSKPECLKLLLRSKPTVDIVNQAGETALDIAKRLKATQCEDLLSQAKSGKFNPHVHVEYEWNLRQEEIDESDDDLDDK
ARFGAP1 inh – inhibitors of rat ARFGAP1 | Q62848 | Arfgap1-stimulated ARF1 GTP hydrolysis, GDP FP detection | inhibition, % at 16.5 µM | actives 0.26% (n = 360,000) | AID 651572;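 active = inhibition above a per-plate limit, mean inhibition of low control wells plus 3 SD, cut at about 25% in these data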
Target sequence (Q62848 1-136 limits assumed): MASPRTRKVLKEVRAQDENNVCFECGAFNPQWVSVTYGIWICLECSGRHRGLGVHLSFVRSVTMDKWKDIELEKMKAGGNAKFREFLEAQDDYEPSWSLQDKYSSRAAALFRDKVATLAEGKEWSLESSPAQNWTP
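system = rat Arfgap1 catalytic domain, aa 1-136 | technique = FP, GDP Alexa 633 tracer displaced from anti-GDP antibody, 620/688 nm | compound = one concentration, 16.5 µM, DMSO 1.26% | medium = HEPES-based buffer, pH 7.5 | timing = compound-enzyme preincubation 20 min, reaction 120 min, detection 60 min, 25 °C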
Calb FLC – C. albicans growth modulation with fluconazole | growth inhibition, % (test concentration not listed) | AID 1979 | actives 0.57% (n = 300,000) | C. albicans CaCi-2 + fluconazole, Alamar Blue growth, 48 h;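 active = growth inhibition above about 58% in most replicates, limit read from the data, passing the limit was not always enough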;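 note: all wells also contain fluconazole at 8 µg/ml as a sub-toxic cotreatment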
VIM-2 inh – blocks Pseudomonas aeruginosa VIM-2 metallo-beta-lactamase; purified VIM-2, nitrocefin hydrolysis, epi-absorbance fluorescence; actives 0.89% (n = 290,000); inhibition, % at 5.6 µM; AID 1527;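 active = inhibition above the mean of all tested compounds plus 3 SD, cutoff set per screening run, cut at about 7.5% in these data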;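 note: red hydrolysis product quenches plate fluorescence so inhibitors raise well fluorescence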
IMP-1 inh – blocks Pseudomonas aeruginosa IMP-1 metallo-beta-lactamase | purified IMP-1, nitrocefin hydrolysis, epi-absorbance fluorescence | inhibition, % at 5.6 µM | actives 0.45% (n = 290,000) | AID 1556;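 active = inhibition above the mean plus 3 SD of all compounds in the same screening run, cut at about 4.5% in these data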
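System: purified IMP-1; amount: IMP-1 0.2 nM before substrate addition; compound: single dose, 5.6 µM; times: 25 °C, 15 min preincubation, 25 min reaction; signal: Epi-absorbance via hydrolysed-nitrocefin quenching of white-plate fluorescence, 480/530 nm, EDTA stop; benchmarks: DMSO with and without IMP-1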
PHOSPHO1 block – PHOSPHO1 (human) inhibition; recombinant PHOSPHO1, absorbance phosphatase assay; actives 1.1% (n = 290,000); Q8TCT1; inhibition, % at 13.3 µM; in the data active = inhibition above about 60%
Numbers stand for hits; . = inactive; / = not tested or not shown. Sampled rows, rich in hits. Any-hit rate of the full collection: about 2.6%.

SMILES | ASAP1 GAP inh | ARFGAP1 inh | Calb FLC | VIM-2 inh | IMP-1 inh | PHOSPHO1 block
Oc1ccc(CNc2ccc(F)cc2)c2cccnc12 | . | . | . | . | . | 95
Cc1ccc(S(=O)(=O)n2cccc2/C=C/[N+](=O)[O-])cc1 | . | . | / | / | / | /
CC(=O)N1c2ccc(C)cc2C(c2ccccc2)CC1C (stereo unspecified) | . | . | . | . | 14 | .
COc1cccc(N=Nc2ccc(O)c3ncccc23)c1 | . | . | 101 | . | . | .
CC1=NNC(=O)C1Cc1ccc(F)cc1 (stereo unspecified) | . | . | . | 8.4 | . | .
Cc1ccccc1C(=O)Nc1nnc(S(=O)(=O)N(C)Cc2ccco2)s1 | . | . | . | 9.8 | . | .
COC(=O)C1=CN(c2ccc(OC)cc2)C(N)=C(C#N)C1c1ccccc1F (stereo unspecified) | . | . | / | / | / | /
CCn1c(CSc2nc3ccccc3s2)nnc1SCC(=O)c1ccc(Cl)cc1 | . | . | . | . | . | 73.4
CCNC(=O)N(C)[C@H]1C[C@H]2c3[nH]c4c(-c5ccccc5)cccc4c3CCN2C(=O)[C@H]1[C@H](C)O | . | . | / | / | / | /
Cn1ccnc1SCC(=O)c1ccc([N+](=O)[O-])cc1 | . | . | . | . | . | .
Cn1c(CN2CCN(C(=O)c3ccco3)CC2)nc2cc([N+](=O)[O-])ccc21 | . | . | / | . | . | 66
CC(=O)C(C(C)=O)C1(O)C(=O)c2ccccc2C1=O | 27 | 32 | . | . | . | .
O=S1(=O)CC(O)C(NCCO)C1 (stereo unspecified) | . | . | . | . | . | 65
COc1ccc(/C=C/c2nc(C#N)c(NCCN(C)C)o2)cc1OC | . | . | . | 10.5 | . | .
CCCCNS(=O)(=O)c1ccc2nc(SCC(N)=O)[nH]c2c1 | . | . | . | . | . | .
Cc1onc(C(=O)Nc2sc3c(c2C#N)CCCC3)c1[N+](=O)[O-] | . | . | 82 | . | . | .
COc1ccc(N=Nc2ccc(O)c3ncccc23)cc1 | . | . | . | . | . | .
Cc1ccc(SC(C)C(=O)Nc2cccnc2)cc1 (stereo unspecified) | . | . | . | . | . | 60
CCOC(=O)Cc1csc(NC(=O)CN2C(=O)c3ccccc3C2=O)n1 | . | . | . | . | . | .
COc1ccc(Cl)cc1NC(=S)N1CCN(C(=O)c2ccco2)CC1 | . | 39 | . | . | . | .
c1ccc2sc(N3CCOCC3)nc2c1 | . | . | . | . | . | .
CCCN1C(=O)S/C(=C/c2ccc(N3CCOCC3)o2)C1=O | . | . | . | . | . | .
Cc1ccsc1C(=O)OCc1csc(-c2ccccc2)n1 | . | . | . | . | . | .
CC1(C)CC(=O)C=C(NCCN2CCN(C(=O)Nc3ccc(Cl)c(Cl)c3)CC2)C1 | . | . | . | . | . | .
O=C(COc1ccc(Cl)cc1)NC1CCSC1=O (stereo unspecified) | . | . | 102 | . | . | .
SMILES | ASAP1 GAP inh | ARFGAP1 inh | Calb FLC | VIM-2 inh | IMP-1 inh | PHOSPHO1 block
Cc1ccccc1NC1=C(Cl)C(=O)N(C2CCCCC2)C1=O | . | . | . | . | 8.2 | .
O=C1OCC(Cn2c3ccccc3c3ccccc32)O1 (stereo unspecified) | . | . | . | . | . | 78
CCCCN(CC)CCCNC(=O)c1cn(C)c(=O)c2c1c1ccccc1n2C | . | . | . | . | . | .
Cc1cccc2c1NC(=O)/C2=C\C(=O)c1cccs1 | . | . | . | . | . | .
CCC(=O)Nc1nnc(S(=O)(=O)N(C)Cc2ccco2)s1 | . | . | . | . | . | .
COc1ccc(C(=O)N/N=C(\Cc2ncc[nH]2)c2ccccc2)cc1 | . | . | 98 | . | . | .
Cc1ccc(-n2nc3c(=O)n(CC(=O)NCCc4ccc(Cl)cc4)nc(C)c3c2C)cc1 | . | . | . | . | 18 | .
CC(C)c1nnc(NC(=O)CN2C(=O)c3ccccc3C2=O)s1 | . | . | . | . | . | 89.1
COC(=O)c1cc2c(c3c4ccccc4n(S(=O)(=O)c4cccc(C)c4)c13)C(=O)N(C)C2 | . | . | / | / | / | /
Cc1ccc(C(=O)N/N=C/c2c(O)ccc3ccccc23)cn1 | . | . | 89 | . | . | .
CCn1ccnc1CN(C)Cc1nc(-c2ccccc2)no1 | . | . | . | . | . | 60
c1nnc2c3c4c(sc3ncn12)CCCC4 | / | / | . | . | . | .
NS(=O)(=O)c1ccc(NC(=S)NC2CCCC2)cc1 | . | . | . | . | . | 81
COc1cc(/C=C/C(=O)O)ccc1O | . | . | . | / | / | /
COc1ccc(C(=O)CC2(O)C(=O)N(CN3CCOCC3)c3ccc(Br)cc32)cc1 (stereo unspecified) | . | . | / | / | / | /
CC(C)c1ccc2c(c1)CCC1C(C)(CN)CCCC21C (stereo unspecified) | . | . | 87 | . | . | .
O=C(Nc1cccc(-c2ccc3nncn3n2)c1)C(F)(F)F | . | . | . | 8.0 | . | .
CCCCN(CCCC)Cc1cc(=O)oc2ccc3ccccc3c12 | . | . | / | / | / | /
CCN(Cc1ccccc1)C(=O)CN1C(=O)COc2ccc(S(=O)(=O)NC3CCCC3)cc21 | . | . | . | . | . | 63
CN1CCN(c2cc(-c3ccc4ccccc4c3)nc3ccnn23)CC1 | . | . | / | / | / | /
COc1ccc(C(=O)N2C(=O)c3ccc(N)cc3C2=O)cc1 | . | . | . | . | 7.7 | .
COc1ccc(N(C)C(=O)C2CCCN2S(=O)(=O)c2cccc3nsnc23)c(OC)c1 (stereo unspecified) | / | / | . | . | . | 64
N#Cc1c(SCc2ccc(Cl)cc2)sc(C(=O)c2ccccc2)c1N | . | . | . | . | . | 89
CCOc1ccc(NC(=S)/C(=C(\[O-])c2ccc(C)c([N+](=O)[O-])c2)[n+]2ccccc2)cc1 | / | / | . | . | . | 93
CON(Cc1ccccc1)S(=O)(=O)c1ccccc1Br | . | . | / | / | / | /
SMILES | ASAP1 GAP inh | ARFGAP1 inh | Calb FLC | VIM-2 inh | IMP-1 inh | PHOSPHO1 block
Cc1[nH]c2ccccc2c1C(=O)C(=O)N1CCN(c2ccccc2)CC1 | . | . | . | . | . | .
COc1ccc(OC)c(N=c2ssnc2Cl)c1 | . | . | . | . | . | .
Cc1ccc(NC(=O)CSc2nccc(=O)[nH]2)c(S(=O)(=O)N2CCOCC2)c1 | . | . | . | . | . | 64
O=C(Nc1cccc2c1CCCC2)c1cc(C2CCCCN2S(=O)(=O)c2cccs2)on1 (stereo unspecified) | . | . | / | / | / | /
COc1ccc(C(=O)c2c(C(F)(F)F)oc3c2C(=O)c2ccccc2C3=O)cc1OC | . | . | . | . | . | 82
O=C(Cc1ccc([N+](=O)[O-])cc1)NNC(=O)c1ccc2c(c1)OCO2 | . | . | 113.2 | . | . | .

Compound activity as filed in PubChem BioAssay.
